The list is not random: actives were taken first. Their share in the collection is about 2.3%.
OXTR potentiate = potentiators of human oxytocin receptor | CHO-OTR cells, Fluo-8 calcium fluorescence, potentiator mode; 0% = oxytocin EC15, 100% = EC100 | AID 2445 | activation, % at 3 µM | actives 0.061% (n = 320,000) | P30559;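 active = activation above that plate's cutoff, the mean activation of tested compounds plus 3 SD, cut at about 6.6% in these data, passing the limit was not always enough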;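 also: 100% uses oxytocin at 75 nM as the full agonist control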
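Assay system: CHO-OTR cells, human receptor / Also added: oxytocin at about EC15, sub-maximal agonist stimulus / Dosing: single dose, 3.0 µM nominal final compound concentration / Incubation: 6 min pre-incubation, 100 s read / Technique: Fluo-8 calcium dye fluorescence / Read-out: % activation vs EC15 and EC100 oxytocin / Benchmarks: EC15 oxytocin low, 75 nM oxytocin high / Replicates: singlicate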
TAAR1 agonist = human TAAR1 agonism | CHO RD-HGA16 TAAR1, Fluo-8 calcium fluorescence; vehicle wells 0%, saturating PEA agonist 100% | activation, % at 3 µM | actives 0.99% (n = 360,000);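 active = activation above the mean activation of all test compounds in the run plus 3 SD, cut at about 38% in these data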
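Benchmarks: low control DMSO, high control PEA (EC100); System: CHO RD-HGA16 cells carrying human TAAR1 plus Gα16; Detection: Fluo-8 fluorescence, 5 s baseline then 140 s kinetic read; Schedule: 17-24 h plating, Fluo-8 75 min 37 °C, 30 min RT; Read-out basis: % activation from peak over basal fluorescence ratio, DMSO-to-PEA scaled.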
V1R ag counter = counter-screen for oxytocin receptor agonists: human V1a receptor agonists. P37288. CHO-V1R cells, Fluo-8 calcium fluorescence, agonist mode; 0% DMSO, 100% 3 nM vasopressin. actives 0.25% (n = 320,000). activation, % at 3 µM;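 active = activation above the mean activation of all tested compounds plus 3 SD, per screening run, cut at about 20% in these data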;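 also: signal is peak over basal fluorescence ratio across a 100 second FLIPR read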
Target sequence (P37288 whole entry, looked up): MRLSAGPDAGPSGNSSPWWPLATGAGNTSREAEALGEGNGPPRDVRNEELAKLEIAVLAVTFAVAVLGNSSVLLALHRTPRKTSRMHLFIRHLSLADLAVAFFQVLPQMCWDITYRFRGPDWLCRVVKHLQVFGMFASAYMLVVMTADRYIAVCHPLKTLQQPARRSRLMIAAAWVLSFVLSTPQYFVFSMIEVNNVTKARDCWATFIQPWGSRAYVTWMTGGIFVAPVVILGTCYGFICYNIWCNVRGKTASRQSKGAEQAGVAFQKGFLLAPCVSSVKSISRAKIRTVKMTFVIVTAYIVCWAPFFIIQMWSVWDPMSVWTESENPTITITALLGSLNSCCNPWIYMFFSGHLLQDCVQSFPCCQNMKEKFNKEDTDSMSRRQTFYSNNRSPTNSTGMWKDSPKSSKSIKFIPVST
OXTR ag = activates the human oxytocin receptor | P30559 | CHO-OTR cells, Fluo-8 calcium fluorescence; normalized: DMSO 0%, oxytocin 100% | activation, % at 3 µM | actives 0.32% (n = 320,000) | AID 2435;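 active = activation above the mean of all tested compounds plus 3 SD, cutoff set per screening run, cut at about 20% in these data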;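 also: peak over basal fluorescence ratio from a 100 s FLIPR kinetic read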
TAAR1 antag = antagonists of human TAAR1. actives 1.5% (n = 360,000). CHO RD-HGA16 TAAR1, Fluo-8 calcium fluorescence, antagonist. Q96RJ0. inhibition, % at 3 µM;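 active = inhibition above a per-plate cutoff, the mean inhibition of test compounds on that plate plus 3 SD, cut at about 49% in these data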;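 also: 0% = DMSO plus EC80 beta-PEA response and 100% = DMSO alone without agonist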
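Test system: RD-HGA16 CHO cells with stable hTAAR1 and Gα16 / Probe or stimulus: EC80 β-phenethylamine stimulus / Times: seeding 17-24 h prior, 75-min 37 °C, 30-min RT dye loading / Detection: Fluo-8 calcium-sensitive fluorescence / Read-out basis: % inhibition scaled between DMSO and EC80 PEA controls / Repeats: singlicate, one well per test compound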
Numbers without * were called inactive; . = not tested or not shown; ! = not confirmed by another sample.

SMILES	OXTR potentiate	TAAR1 agonist	V1R ag counter	OXTR ag	TAAR1 antag
CCC(C(=O)OC)n1cnc2c(cnn2-c2ccc(Cl)cc2)c1=O (stereo not drawn)	-12.6	12.3	3.9	2.6	48.7*
CCN(CC)CCN(C(=O)C1=COCCO1)c1nc2c(OC)ccc(OC)c2s1	-2.0	0.4	0.0	0.3	1.1
COc1cccc(OCc2cc(C(=O)NC(C)c3cnn(C)c3C)no2)c1 (stereo not drawn)	5.2	3.6	1.4	2.1	-0.4
O=C(O)c1cccc(-c2ccc(/C=N/Nc3ccc([N+](=O)[O-])cc3)o2)c1	-9.3	43.9*	33.5*	26.4*	57.4*
O=C(Cn1nc(C(=O)O)c2ccccc2c1=O)Nc1cccc(S(=O)(=O)N2CCCCC2)c1	-9.5	15.3	7.0	4.0	20.8
COc1cc(CC(=O)OCC(=O)Nc2sccc2C(N)=O)cc(OC)c1OC	-26.6	20.6	8.7	11.6	63.3*
COc1ccc(OC)c(CCNC(=O)Cc2ccc(NC(=O)C3=C(C)OCCS3)cc2)c1	.	-0.7	.	.	-13.7
COc1cc(CNc2ncnc3c2ncn3[C@H]2CN(Cc3ccc(F)cc3)C[C@@H](CO)O2)cc(OC)c1OC	.	9.7	.	.	17.0
COc1ccccc1C(=O)NCC(=O)N/N=C/c1cc(Br)ccc1OCc1ccccc1	-11.5	5.0	0.1	1.8	49.2*
O=C1NC(Cc2ccccc2)c2nc3ccc(F)cc3c(=O)n2-c2cc3ccccc3cc21 (stereo not drawn)	.	6.0	.	.	48.9*
COc1cccc(CNS(=O)(=O)c2cc(Br)ccc2Br)c1OC	.	1.9	.	.	-3.1
CCCNC(=O)c1cc2c(c(-c3cccc(-c4cc5ccccc5o4)c3)n1)[C@H](CCO)N(C(=O)NC(C)C)C2	.	5.0	.	.	50.1*
COc1cc(CCc2ccccc2)c(C(=O)O)c(O)c1C/C=C(/C)CCC=C(C)C	.	-0.9	.	.	52.6*
Cc1ccc(N2CCN(C(=O)C(=O)c3cccc([N+](=O)[O-])c3)CC2)cc1	.	-1.6	.	.	-2.8
COC(=O)c1ccc(C2/C(=C(/O)c3ccc4c(c3)CC(C)O4)C(=O)C(=O)N2Cc2ccncc2)cc1 (stereo not drawn)	-7.3	4.6	0.9	0.2	-17.1
O=C(NCc1ccccc1)c1onc(CSc2ccccc2)c1C(=O)NCC1CC1	-16.2	14.2	7.0	7.4	56.0*
Cc1cc(=O)oc2ccc(OCC(=O)N(Cc3ccc(F)cc3)Cc3ccco3)cc12	-10.3	12.2	8.4	4.9	69.6*
O=C(COc1ccc(Cl)cc1)NCc1ccc(F)cc1	-3.0	-1.7	-0.7	-2.0	12.4
O=C(Nc1ccccc1)Nc1ccc2nnsc2c1	-18.1	30.4	15.3	12.6	3.0
CSc1ncnc2c1ccn2CC(=O)Nc1ccc(C)c(C)c1	-2.0	43.2*	1.9	0.9	14.3
O=C(O)c1ccc(COc2ccccc2/C=C2\NC(=O)N(Cc3ccccc3)C2=O)cc1	-20.8	6.7	6.5	-0.3	5.2
O=C(O)c1cccc(NC(CNS(=O)(=O)c2ccc(Cl)cc2)c2ccccc2)c1 (stereo not drawn)	1.8	1.6	1.0	0.9	-10.6
Fc1ccc(NC(=S)NC2CCN(Cc3ccccc3)CC2)cc1	-17.7	9.7	3.5	6.3	-15.3
Cc1c(C(=O)NCCC2=CCCCC2)oc2ccc(S(=O)(=O)N3CCC4(CC3)OCCO4)cc12	-11.9	21.1	1.7	-0.5	60.2*
Cc1[nH]c2ccccc2c1C(c1ccccn1)N1CCCC1 (stereo not drawn)	0.1	0.0	-0.1	0.5	12.8
SMILES	OXTR potentiate	TAAR1 agonist	V1R ag counter	OXTR ag	TAAR1 antag
Cc1ccccc1NC(=O)c1cccc(N2C(=O)C3C4CC(C(Br)C4Br)C3C2=O)c1 (stereo not drawn)	.	41.2*	.	.	73.3*
CN1CCC(Oc2ccc(Sc3ccccc3)cc2)CC1	-8.9	16.6	11.4	22.4*	-3.8
COc1cc(NC(=O)c2csc(N)n2)cc(C(=O)Nc2cccc(C(F)(F)F)c2)c1	-14.8	4.6	-1.2	-2.0	52.6*!
CN1CCN(Cc2c(O)ccc3occ(C(=O)c4ccccc4)c23)CC1	-8.9	4.7	1.3	4.4	2.5
COc1ccccc1NS(=O)(=O)c1cc([N+](=O)[O-])ccc1N/N=C/c1c[nH]c2ccccc12	-17.4	12.2	10.1	11.1	53.9*
S=C(NCCc1ccccc1)N1CCOCC1	-10.4	1.8	0.7	0.0	-2.1

Source: PubChem BioAssay (The Scripps Research Institute Molecular Screening Center)
